# Screening data deposited in PubChem BioAssay by several laboratories.
# This is a sample that favours compounds with a hit; in the whole collection about 4.1% have one here.
# MC4R antag cAMP: human MC4R antagonism in cAMP assay | P32245 | MC4R-expressing cells, MTII-stimulated cAMP, LANCE TR-FRET | inhibition, % at 6.5 µM | 360,000 tested, 0.48% active;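 active means inhibition above its plate's cutoff, the mean of tested wells on that plate plus 3 SD, cut at about 29% in these data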;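 further: 0% = Melanotan II alone and 100% = Melanotan II plus saturating MCL0020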
#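 system = U2OS cells with stable human MC4R expression | also added = Melanotan II challenge after compound preincubation | dosing = one concentration, 6.5 µM nominal | incubation = compound 30 min, challenge 1 h, detection 1 h | measured by = TR-FRET with Eu-cAMP and labeled anti-cAMP, 671 nm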
# SMARCA2 act: activators of SMARCA2 function | MG213 cells, MMTV-luciferase reporter, dexamethasone, overnight | activation, % at 9.1 µM | 370,000 tested, 1% active; in the data active means activation above about 7.8%;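 further: 0% = vehicle wells and 100% = reference activator wells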
# MC4R barr agon: activates human MC4R beta-arrestin recruitment | P32245 | U2OS MC4R beta-arrestin complementation, luminescence; percent of melanotan II response, DMSO zero | activation, % at 8.9 µM | 360,000 tested, 0.98% active;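 active means activation above a per-plate cutoff, the mean activation of sample wells on that plate plus 3 SD, cut at about 8% in these data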
# MPTP block: blocks calcium-induced mitochondrial swelling; isolated mouse mitochondria, Ca2+ swelling absorbance, 30 min; 360,000 tested, 1.4% active; inhibition, % at 10 µM;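 active means inhibition of 50% or more, scaled per plate between neutral and stimulator controls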;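 further: 0% = DMSO wells given calcium and 100% = 1 mM EGTA wells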
# ATG4B inhibitor: ATG4B (human) cysteine protease inhibition | ATG4B cleavage of LC3-PLA2, NBD-HPC fluorescence, 1 h | Q9Y4P1 | 340,000 tested, 0.51% active | inhibition, % at 8.33 µM; in the data active means inhibition above about 40%
# Target sequence (Q9Y4P1 whole entry, looked up): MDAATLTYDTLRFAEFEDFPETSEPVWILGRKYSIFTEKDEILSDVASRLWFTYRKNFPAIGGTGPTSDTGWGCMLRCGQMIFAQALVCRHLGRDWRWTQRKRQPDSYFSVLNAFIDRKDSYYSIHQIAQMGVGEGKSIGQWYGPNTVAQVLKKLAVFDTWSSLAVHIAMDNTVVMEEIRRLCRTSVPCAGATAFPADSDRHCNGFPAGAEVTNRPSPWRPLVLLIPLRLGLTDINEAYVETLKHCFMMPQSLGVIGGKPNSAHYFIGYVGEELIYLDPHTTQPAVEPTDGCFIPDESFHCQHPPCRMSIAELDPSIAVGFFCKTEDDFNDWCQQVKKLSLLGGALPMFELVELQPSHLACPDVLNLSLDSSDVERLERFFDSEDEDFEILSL
# SMARCA2 conf: confirmation of SMARCA2 (BRM) function activators | 3,500 tested, 30% active | MG213 cells, MMTV-luciferase with dexamethasone, luminescence, overnight; MG213 cells expressing E1A, Rb sequestered; DMSO wells 0%, reference activator 100% | activation, % at 9.1 µM | AID 652260 | shares compounds with SMARCA2 act;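 active means activation above its plate's cutoff, the mean activation of tested wells plus 3 SD, cut at about 7.9% in these data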
# GAL4-VP16 Luc: activates GAL4-VP16 luciferase, flagging SMARCA2 activator hits | shares compounds with SMARCA2 act | HEK293 GAL4-VP16 pG5luc reporter, luciferase luminescence; scaled: DMSO wells 0%, SAHA wells 100% | activation, % at 9.1 µM | 3,500 tested, 41% active | AID 686939;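 active means activation above the solvent-only control well mean plus 3 SD, averaged across control plates, cut at about 5.2% in these data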
# Active calls of the source: *; . = not tested or not shown.
SMILES,MC4R antag cAMP,SMARCA2 act,MC4R barr agon,MPTP block,ATG4B inhibitor,SMARCA2 conf,GAL4-VP16 Luc
O=C(Nc1cccc2nsnc12)c1ccc2c(c1)OCCO2,-4,8.8*,-1,0,10,5,9.7*
O=C(Nc1nc(=O)c2ccccc2s1)c1ccc(F)cc1,12,19*,5,0,-3,8.1*,8.0*
COc1ccc(NC(=O)c2cc3ccccn3n2)cc1,-7,10*,1,-2,2,4,12*
N#CCC[C@H]1CC[C@]2(CCCN(C(=O)c3ccccc3)C2)O1,.,-2,.,.,.,.,.
C#CCN1C(=O)[C@]2(OCCC=C[C@H]2C)c2cc(OC)ccc21,.,-2,.,.,.,.,.
O=C1c2ccccc2C(=O)N1c1ccc(Cl)cn1,4,8.1*,-2,0,-5,3,0
COc1ccccc1-n1cc(-c2ccccc2)[nH]c1=S,-2,-2,0,1,-4,.,.
O=C(NC1CCCCCCC1)c1ccc(F)cc1,6,12*,0,0,4,12*,7.5*
Cc1ccc(-n2c(SCC(=O)Nc3ccccc3-c3ccccc3)nnc2-c2ccco2)cc1,.,-1,.,.,.,.,.
COc1ccc(CCN2CC(C(=O)NCCc3ccccc3)CC2=O)cc1OC (stereo unspecified),-2,8.7*,0,1,-11,3,3
COc1ccc(-c2csc(-n3ncc(-c4ccccn4)c3N)n2)cc1,9,2,0,1,0,.,.
COc1ccc(-c2cc(C(=O)NN=Cc3ccccc3F)[nH]n2)cc1,.,-2,.,.,.,.,.
O=C(Cc1ccccc1)N(c1ccc(F)cc1)C1C=CS(=O)(=O)C1 (stereo unspecified),1,9.9*,0,-1,1,-2,0
COC(=O)CC(=O)CC(NS(=O)(=O)c1ccc(C)cc1)c1ccccc1 (stereo unspecified),.,2,.,.,.,.,.
COc1ccc(OC)c(S(=O)(=O)Nc2c(F)cccc2F)c1,3,10.0*,0,0,6,-4,-1
COC(=O)CNC(=O)COC(=O)c1ccc(Cl)nc1,5,8.8*,-2,0,-5,0,1
O=C(NN=Cc1cccc(OCc2ccccc2)c1)c1cc(-c2ccc(Cl)cc2)n[nH]1,.,-2,.,.,.,.,.
CC(C)C[C@@H](COCc1cccc(Cl)c1)N1CCN(C(=O)c2ccc(C(F)(F)F)cc2)CCC1=O,.,-2,.,-1,.,.,.
COc1ccc(CCNCC(=O)Nc2c(C)cc(C)cc2C)cc1OC,2,-4,-2,0,-2,.,.
C/C(=N/NC(=O)c1ccc(Br)o1)c1cccc(NC(=O)c2ccc(C)o2)c1,5,13*,-1,-4,-8,0,3
Cc1cc(=O)oc2cc(OCCCC[n+]3ccccc3)ccc12,-2,-2,-2,1,-2,.,.
O=C(/C=C/c1ccc(-c2ccccc2)o1)c1ccccc1,12,12*,-2,3,-4,21*,5
Brc1ccccc1-n1nnc(-c2nccs2)n1,-1,8.3*,-2,0,6,8,16*
COCCCNC(=O)CSc1nnc(-c2ccncc2)n1-c1ccc(OC)cc1,.,-2,.,.,.,.,.
O=C(/C=C/c1ccco1)Nc1ccc(CN2CCOCC2)cc1,7,9.4*,1,0,-15,9.2*,11*
SMILES,MC4R antag cAMP,SMARCA2 act,MC4R barr agon,MPTP block,ATG4B inhibitor,SMARCA2 conf,GAL4-VP16 Luc
Cc1cc(C)c(C#N)c(SCc2cc3c(cc2Cl)OCO3)n1,-21,13*,1,0,3,-2,0
Clc1ccc2c(c1)-c1ccccc1C1=NCCN12,-13,16*,-3,0,.,313*,5
S=c1[nH]nc(Nc2cccc3ccccc23)s1,4,11*,-2,2,6,3,1
O=C(Nc1sc2c(c1C(=O)O)CCC2)c1ccco1,2,9.1*,-1,2,1,3,4
O=C(Nc1nnc(C2CC2)s1)C1COc2ccccc2O1 (stereo unspecified),-6,12*,0,0,3,7,14*
Cc1cccc(OCCCC(=O)Nc2nc3ccccc3[nH]2)c1,2,18*,2,0,-3,14*,2
COc1ccccc1C(=O)n1nc(C)cc1C,9,-1,-1,2,-11,.,.
COc1ccccc1NC(=O)c1cccnc1,5,8.7*,-1,0,-7,-1,-1
COC(=O)[C@]12C[C@H](CC(=O)NCc3cccc4ccccc34)C(=O)N(CCC3=CCCCC3)C1=C[C@H](C1CCCC1)O[C@@H]2C,.,-2,.,.,.,.,.
COc1ccc(CN(CCN2CCOCC2)C(=O)c2ccc(F)cc2Cl)cc1OC,.,-7,.,.,.,.,.
CCCCn1c(=N)n(CC(=O)c2ccc(OC)cc2)c2ccccc21,.,9.4*,.,.,.,20*,-2
Cc1nc(COC(=O)c2c(C)nn(-c3ccccc3)c2C)cs1,-5,9.1*,-2,3,1,10*,3
CC1CCN(CCc2nc3cc(NC(=O)NC4CCCCC4)ccc3n2C)CC1,-4,8.5*,-3,-1,9,4,1
O=C(CC1CC2CCC1C2)NC1CCCCCCC1 (stereo unspecified),7,9.5*,0,0,-8,5,4
CCCCN1CN2Cc3cc(F)ccc3C2CS1(=O)=O (stereo unspecified),.,-2,.,.,.,.,.
COc1ccc2oc3cc(NCCN(C)C)ccc3c(=O)c2c1,.,21*,.,-1,.,38*,13*
O=[N+]([O-])c1cnc(Sc2ccncn2)s1,35*,12*,-4,4,-5,-15,5.5*
O=C(NCc1ccccc1)N1CCN(Cc2nc3ccccc3c(=O)[nH]2)CC1,.,0,.,.,.,.,.
CC(=Nc1ccc(Cl)cc1N)c1c(O)cc(C)oc1=O,.,9.0*,.,.,.,5,15*
Cc1nc(NC(=O)c2ccccc2)sc1C,-1,8.2*,-1,1,-2,7,7.8*
C=CCN1[C@@H](CC(C)C)COc2cc(F)ccc2S1(=O)=O,.,-5,.,.,.,.,.
CCc1ccccc1CNC(=O)C1CCC(CNS(=O)(=O)c2cccc3cccnc23)CC1 (stereo unspecified),.,-1,.,.,.,.,.
COc1ccc(C(=O)OCCc2ccc(O)cc2)cc1,9,9.2*,0,0,-1,8.6*,12*
Cc1cc(C)nc(NC(=O)/C=C/c2cccs2)c1,-1,8.8*,-1,2,9,6,9.9*
